Assay results taken from ChEMBL document CHEMBL1143590, “Synthesis and monoamine transporter binding properties of 3beta-(3',4'-disubstituted phenyl)tropane-2beta-carboxylic acid methyl esters” (J Med Chem, 2005).

How the values were obtained:
[1] = Binding affinity towards serotonin transporter determined using [3H]paroxetine as radioligand
How it was run: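 Serotonin transporter affinity from competition binding versus [³H]paroxetine at a final concentration of 0.2 nM.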

[2] = Binding affinity of compound towards dopamine transporter determined using [3H]WIN-35 428 as radioligand
How it was run: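 Competition binding at the dopamine transporter; displacement of [³H]WIN 35,428 at 0.5 nM final concentration.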

[3] = Binding affinity towards norepinephrine transporter determined using [3H]nisoxetine as radioligand
How it was run: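 Competition binding at the norepinephrine transporter against [³H]nisoxetine, present at 1.0 nM final concentration.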

SMILES	Ki [1] [nM]	IC50 [2] [nM]	Ki [3] [nM]
COC(=O)C1C2CC[C@H](C[C@@H]1c1ccc(Cl)c(C)c1)N2C (stereo partly specified)	10.5	0.82	36.2
COC(=O)[C@@H]1C2CC[C@H](C[C@@H]1c1ccccc1)N2C	1060	23	920
COC(=O)C1C(c2ccc(Br)c(Cl)c2)CC2CCC1N2C (stereo unspecified)	0.94	0.12	1.31
COC(=O)C1C(c2ccc(Cl)c(Br)c2)CC2CCC1N2C (stereo unspecified)	0.78	0.42	7.24
COC(=O)C1C(c2ccc(Cl)c(I)c2)CC2CCC1N2C (stereo unspecified)	1.39	0.41	15.1
COC(=O)C1C(c2ccc(C)c(C)c2)CC2CCC1N2C (stereo unspecified)	9.88	0.43	107
COC(=O)C1C(c2ccc(I)c(I)c2)CC2CCC1N2C (stereo unspecified)	2	0.98	40.4
COC(=O)C1C(c2ccc(Br)c(Br)c2)CC2CCC1N2C (stereo unspecified)	0.71	0.27	2.8
COC(=O)C1C(c2ccc(Br)c(I)c2)CC2CCC1N2C (stereo unspecified)	1.14	0.21	10.4
COC(=O)C1C2CC[C@H](C[C@@H]1c1ccc(I)c(Br)c1)N2C (stereo partly specified)	0.58	0.2	1.96
COC(=O)C1C2CC[C@H](C[C@@H]1c1ccc(I)c(Cl)c1)N2C (stereo partly specified)	1.04	0.26	1.26
COC(=O)C1C(c2ccc(Cl)c(Cl)c2)CC2CCC1N2C (stereo unspecified)	3.13	0.79	18
